From ChEMBL document CHEMBL1132309, “(R)-3,3,3-Trifluoro-2-hydroxy-2-methylpropionamides are orally active inhibitors of pyruvate dehydrogenase kinase” (J Med Chem, 1999)
Each block holds one compound with its values, some of them ahead of it. The source made the active and inactive calls. The calls are words filed in the database; no cut-off is given here.

Experiments:
[1] = target: pyruvate dehydrogenase kinase (Sus scrofa); assay: In vitro inhibitory activity against Pyruvate dehydrogenase kinase by primary enzymatic assay
[2] = target: Pyruvate dehydrogenase kinase (Homo sapiens, UniProt Q15119+Q15120+Q16654+Q15118); assay: […] inhibion of pyruvate dehydrogenase kinase, increased oxidation of lactate; format: functional
Method in brief: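 Human fibroblasts, modified Ofenstein assay: conversion of [14C]lactate to 14CO2, taken as activation of the PDH complex. EC50 in μM ± standard error.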

[3] = The area under the curve of compound was measured at the dose of 300 umol/kg; format: ADME, organism-based; settings: rat, in vivo
Method in brief: (§1)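 Oral dosing at 30, 100 and 300 μmol/kg. Blood plasma concentrations followed to give peak concentration and estimated half-life.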

[4] = The time to reach maximum concentration of compound was measured at the dose of 300 umol/kg; format: ADME, organism-based; settings: rat, in vivo
Method in brief: as §1

[5] = The maximum concentration of compound was measured at the dose of 300 umol/kg; format: ADME, organism-based; design: dose 300 umol/kg; settings: rat, in vivo
Method in brief: as §1

[6] = target: T1, Pyruvate dehydrogenase kinase (Rattus norvegicus) (UniProt Q63065+A6IPZ9+Q64536+O54937); assay: In vivo inhibition of pyruvate dehydrogenase kinase, reduced lactate level in normal 24 hr r fasted rats at 300 umol/kg oral dose; format: functional, organism-based; design: scale not given: the % may be the effect or the level left
[7] = target: T1, Pyruvate dehydrogenase kinase (Rattus norvegicus); assay: In vivo inhibition of pyruvate dehydrogenase kinase, reduced lactate level in normal 24 hr r fasted rats at 1 mmol/kg oral dose; format: functional, organism-based; design: scale not given: the % may be the effect or the level left
[8] = target: T1, Pyruvate dehydrogenase kinase (Rattus norvegicus); assay: In vivo inhibition of pyruvate dehydrogenase kinase, reduced lactate level in normal 24 hr r fasted rats at 300 umol/kg oral dose; Not active; format: functional, organism-based
[9] = The time to reach maximum concentration of compound was measured at the dose of 100 umol/kg; format: ADME, organism-based; settings: rat, in vivo
Method in brief: as §1

[10] = target: T1, Pyruvate dehydrogenase kinase (Rattus norvegicus); assay: In vivo inhibition of pyruvate dehydrogenase kinase, reduced lactate level in normal 24 hr r fasted rats at 30 umol/kg oral dose; format: functional, organism-based; design: scale not given: the % may be the effect or the level left
[11] = The maximum concentration of compound was measured at the dose of 100 umol/kg; format: ADME, organism-based; design: dose 100 umol/kg; settings: rat, in vivo
Method in brief: as §1

[12] = target: T1, Pyruvate dehydrogenase kinase (Rattus norvegicus); assay: In vivo inhibition of pyruvate dehydrogenase kinase, reduced lactate level in normal 24 hr r fasted rats at 100 umol/kg oral dose; format: functional, organism-based; design: scale not given: the % may be the effect or the level left
[13] = The area under the curve of compound was measured at the dose of 100 umol/kg; format: ADME, organism-based; settings: rat, in vivo
Method in brief: as §1

[14] = The biological half life the compound was measured at the dose of 100 umol/kg; format: ADME, organism-based; settings: rat, in vivo
Method in brief: as §1

[15] = target: T1, Pyruvate dehydrogenase kinase (Rattus norvegicus); assay: In vivo inhibition of pyruvate dehydrogenase kinase, reduced lactate level in normal 24 hr r fasted rats at 10 umol/kg oral dose; format: functional, organism-based; design: scale not given: the % may be the effect or the level left
[16] = The biological half life the compound was measured at the dose of 30 umol/kg; format: ADME, organism-based; settings: rat, in vivo
Method in brief: as §1

[17] = The area under the curve of compound was measured at the dose of 30 umol/kg; format: ADME, organism-based; settings: rat, in vivo
Method in brief: as §1

[18] = target: T1, Pyruvate dehydrogenase kinase (Rattus norvegicus); assay: In vivo inhibition of pyruvate dehydrogenase kinase, reduced lactate level in normal 24 hr r fasted rats at 100 uMmol/kg oral dose; format: functional, organism-based; design: dose or concentration left out as unconfirmed
[19] = The time to reach maximum concentration of compound was measured at the dose of 30 umol/kg; format: ADME, organism-based; settings: rat, in vivo
Method in brief: as §1

[20] = The maximum concentration of compound was measured at the dose of 30 umol/kg; format: ADME, organism-based; design: dose 30 umol/kg; settings: rat, in vivo
Method in brief: as §1

[21] = target: T1, Pyruvate dehydrogenase kinase (Rattus norvegicus); assay: In vivo inhibition of pyruvate dehydrogenase kinase, reduced lactate level in normal 24 hr r fasted rats at 1 umol/kg oral dose; format: functional, organism-based; design: scale not given: the % may be the effect or the level left
[22] = target: T1, Pyruvate dehydrogenase kinase (Rattus norvegicus); assay: In vivo inhibition of pyruvate dehydrogenase kinase, reduced lactate level in normal 24 hr r fasted rats at 3 umol/kg oral dose; format: functional, organism-based; design: scale not given: the % may be the effect or the level left

SMILES: C[C@@](O)(C(=O)Nc1ccc(S(=O)(=O)F)cc1Cl)C(F)(F)F
IC50 [1]: 77 nM

SMILES: C[C@](O)(C(=O)NC1CCCCC1)C(F)(F)F
IC50 [1]: 200000 nM

SMILES: C[C@](O)(C(=O)Nc1ccccc1Cl)C(F)(F)F
IC50 [1]: 9800 nM

SMILES: O=C([O-])C(Cl)Cl.[Na+]
Control [7]: 70%

SMILES: C[C@@H]1CN(C(=O)[C@@](C)(O)C(F)(F)F)[C@@H](C)CN1Cc1ccccc1
IC50 [1]: 82 nM

SMILES: C[C@@](O)(C(=O)NC1CCCCC1)C(F)(F)F
IC50 [1]: 6200 nM

SMILES: C[C@@](O)(C(=O)Nc1ccccc1)C(F)(F)F
IC50 [1]: 35000 nM

SMILES: C[C@@](O)(C(=O)Nc1ccccc1Cl)C(F)(F)F
EC50 [2]: 5400 nM
IC50 [1]: 300 nM
Control [8]: inactive

The remaining lines, values ahead:

IC50 [1]: 6700 nM
SMILES: C[C@@](O)(C(=O)N1CCN(C(=O)c2ccc(C#N)cc2)CC1)C(F)(F)F

EC50 [2]: 17000 nM
IC50 [1]: 55 nM
AUC [3]: 670 µM·h
Tmax [4]: 6 h
Cmax [5]: 53.8 µM
Control [6]: 72%
SMILES: C[C@@](O)(C(=O)Nc1ccc(S(=O)(=O)N2CCNCC2)cc1Cl)C(F)(F)F

IC50 [1]: 120 nM
SMILES: COC(=O)c1ccc(NC(=O)[C@@](C)(O)C(F)(F)F)c(Cl)c1

IC50 [1]: 9300 nM
SMILES: C[C@@](O)(C(=O)Nc1ccc(S(=O)(=O)N2CCCCC2)cc1)C(F)(F)F

EC50 [2]: 590 nM
IC50 [1]: 1500 nM
Control [8]: inactive
SMILES: C[C@@](O)(C(=O)Nc1ccc(C(=O)N2CCCCC2)cc1Cl)C(F)(F)F

Tmax [9]: 0.5 h
Control [10]: 98%
EC50 [2]: 1400 nM
Cmax [11]: 87.3 µM
Control [12]: 70%
IC50 [1]: 90 nM
AUC [13]: 143 µM·h
half-life [14]: 4.6 h
SMILES: C[C@@](O)(C(=O)Nc1ccc(C(=O)O)cc1Cl)C(F)(F)F

Control [15]: 90%
Control [10]: 60%
half-life [16]: 3 h
EC50 [2]: 250 nM
IC50 [1]: 79 nM
AUC [17]: 196 µM·h
Control [18]: 67%
Tmax [19]: 1.25 h
Cmax [20]: 23.8 µM
SMILES: C[C@@H]1CN(C(=O)[C@@](C)(O)C(F)(F)F)CCN1C(=O)c1ccc(C#N)cc1

Control [8]: inactive
SMILES: CC(O)(C(=O)Nc1ccc(C(=O)c2ccccc2)cc1)C(F)(F)F (single isomer, unassigned)

IC50 [1]: 110 nM
SMILES: C[C@@](O)(C(=O)Nc1ccc(C(=O)c2ccccc2)cc1Cl)C(F)(F)F

Control [15]: 74%
EC50 [2]: 57 nM
IC50 [1]: 16.5 nM
Control [21]: 87%
Control [22]: 90%
SMILES: C[C@@H]1CN(C(=O)[C@@](C)(O)C(F)(F)F)[C@@H](C)CN1C(=O)c1ccc(C#N)cc1

IC50 [1]: 21 nM
SMILES: C[C@@H]1CN(C(=O)[C@@](C)(O)C(F)(F)F)CCN1C(=O)OCc1ccccc1
